Assay results reported in ChEMBL document CHEMBL3861962 (Eur J Med Chem, 2016).
Values belong to the compound of their own block, whether it stands above or below them.

What was measured:
[1] = Drug level in human liver microsomes treated with bosentan at 5 uM in presence of NADPH after 30 mins by LC-MS/MS analysis; format: ADME; conditions: 0.5 h
Procedure, shortened: (§1)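 Substrate at 5 μM final in 100 mM potassium phosphate, pH 7.4, incubated with human liver microsomes or baculovirus-expressed recombinant CYP3A4, 2D6 or 2C9. Reaction started with 1 mM NADPH and run 0, 15 and 30 min at 37 °C. Stopped with ice-cold acetonitrile containing labetalol internal standard, then centrifuged. Supernatant analysed by LC-MS/MS on a C18 column at 40 °C. Blank was enzyme without substrate.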

[2] = Retention time of the compound; format: physicochemical
Cytochrome P450 3A4 [3] = molecular target: T1, Cytochrome P450 3A4 (Homo sapiens, UniProt P08684); experiment: Drug level assessed as human recombinant CYP3A4-mediated compound formation treated with bosentan at 5 uM in presence of NADPH after 30 mins by LC-MS/MS analysis; format: ADME; conditions: recombinant enzyme, 0.5 h; procedure, shortened: as §1
Cytochrome P450 3A4 [4] = molecular target: T1, Cytochrome P450 3A4; experiment: Drug level assessed as human recombinant CYP3A4-mediated compound formation treated with 4-(1,1,1,2,3,3,3-Heptafluoropropan-2-yl)-N-(6-(2-hydroxyethoxy)-5-(2-methoxyphenoxy)-2,2'-bipyrimidin-4-yl)benzenesulfonamide at 5 uM in presence of NADPH after 30 mins by LC-MS/MS analysis; format: ADME; conditions: recombinant enzyme, 0.5 h; procedure, shortened: as §1
[5] = Drug level in human liver microsomes treated with 4-(1,1,1,2,3,3,3-Heptafluoropropan-2-yl)-N-(6-(2-hydroxyethoxy)-5-(2-methoxyphenoxy)-2,2'-bipyrimidin-4-yl)benzenesulfonamide at 5 uM in presence of NADPH after 30 mins by LC-MS/MS analysis; format: ADME; conditions: 0.5 h; procedure, shortened: as §1
[6] = Drug level in human liver microsomes treated with 4-(1,1,1,3,3,3-Hexafluoro-2-hydroxypropan-2-yl)-N-(6-(2-hydroxyethoxy)-5-(2-methoxyphenoxy)-2,2'-bipyrimidin-4-yl)benzenesulfonamide at 5 uM in presence of NADPH after 30 mins by LC-MS/MS analysis; format: ADME; conditions: 0.5 h; procedure, shortened: as §1
Cytochrome P450 3A4 [7] = molecular target: T1, Cytochrome P450 3A4; experiment: Drug level assessed as human recombinant CYP3A4-mediated compound formation treated with 4-(1,1,1,3,3,3-Hexafluoro-2-hydroxypropan-2-yl)-N-(6-(2-hydroxyethoxy)-5-(2-methoxyphenoxy)-2,2'-bipyrimidin-4-yl)benzenesulfonamide at 5 uM in presence of NADPH after 30 mins by LC-MS/MS analysis; format: ADME; conditions: recombinant enzyme, 0.5 h; procedure, shortened: as §1
Cytochrome P450 2C9 [8] = molecular target: T2, Cytochrome P450 2C9 (Homo sapiens, UniProt P11712); experiment: Drug metabolism assessed as human recombinant CYP2C9-mediated metabolite formation by measuring parent compound remaining at 5 uM in presence of NADPH after 30 mins by LC-MS/MS analysis; format: ADME; conditions: recombinant enzyme, 0.5 h; procedure, shortened: as §1
Cytochrome P450 2D6 = Cytochrome P450 2D6 (Homo sapiens, UniProt P10635); experiment: Drug metabolism assessed as human recombinant CYP2D6-mediated metabolite formation by measuring parent compound remaining at 5 uM in presence of NADPH after 30 mins by LC-MS/MS analysis; format: ADME; conditions: recombinant enzyme, 0.5 h; procedure, shortened: as §1
[9] = Drug metabolism in human liver microsomes assessed as formation of N-(6-ethoxy-5-(2-methoxyphenoxy)-2,2'-bipyrimidin-4-yl)-4-(1-hydroxy-2-methylpropan-2-yl)benzenesulfonamide at 5 uM in presence of NADPH after 30 mins by LC-MS/MS analysissss; format: ADME; conditions: 0.5 h
Procedure, shortened: (§2)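 Pooled human liver microsomes in 100 mM potassium phosphate, pH 7.4, with test compound at 5 μM final. Reaction started with 1 mM NADPH (final) and run at 37 °C in a shaking water bath for 0, 15 and 30 min. Stopped with an equal volume of ice-cold acetonitrile containing 0.6 μM labetalol as internal standard. Protein was spun out and the supernatant analysed by LC-MS/MS. Blank had no compound.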

Cytochrome P450 3A4 [10] = molecular target: T1, Cytochrome P450 3A4; experiment: Drug metabolism assessed as human recombinant CYP3A4-mediated formation of N-(6-ethoxy-5-(2-methoxyphenoxy)-2,2'-bipyrimidin-4-yl)-4-(1-hydroxy-2-methylpropan-2-yl)benzenesulfonamide at 5 uM in presence of NADPH after 30 mins by LC-MS/MS analysissss; format: ADME; conditions: recombinant enzyme, 0.5 h; procedure, shortened: as §1
Cytochrome P450 2C9 [11] = molecular target: T2, Cytochrome P450 2C9; experiment: Drug metabolism assessed as human recombinant CYP2C9-mediated formation of N-(6-ethoxy-5-(2-methoxyphenoxy)-2,2'-bipyrimidin-4-yl)-4-(1-hydroxy-2-methylpropan-2-yl)benzenesulfonamide at 5 uM in presence of NADPH after 30 mins by LC-MS/MS analysissss; format: ADME; conditions: recombinant enzyme, 0.5 h; procedure, shortened: as §1
Cytochrome P450 3A4 [12] = molecular target: T1, Cytochrome P450 3A4; experiment: Drug metabolism assessed as human recombinant CYP3A4-mediated metabolite formation by measuring parent compound remaining at 5 uM in presence of NADPH after 30 mins by LC-MS/MS analysis; format: ADME; conditions: recombinant enzyme, 0.5 h; procedure, shortened: as §1
[13] = Metabolic stability in human liver microsomes assessed as parent compound remaining at 5 uM in presence of NADPH after 30 mins by LC-MS/MS analysis; format: ADME; conditions: read-out: Stability; procedure, shortened: as §2

T1 sequence (P08684 whole entry): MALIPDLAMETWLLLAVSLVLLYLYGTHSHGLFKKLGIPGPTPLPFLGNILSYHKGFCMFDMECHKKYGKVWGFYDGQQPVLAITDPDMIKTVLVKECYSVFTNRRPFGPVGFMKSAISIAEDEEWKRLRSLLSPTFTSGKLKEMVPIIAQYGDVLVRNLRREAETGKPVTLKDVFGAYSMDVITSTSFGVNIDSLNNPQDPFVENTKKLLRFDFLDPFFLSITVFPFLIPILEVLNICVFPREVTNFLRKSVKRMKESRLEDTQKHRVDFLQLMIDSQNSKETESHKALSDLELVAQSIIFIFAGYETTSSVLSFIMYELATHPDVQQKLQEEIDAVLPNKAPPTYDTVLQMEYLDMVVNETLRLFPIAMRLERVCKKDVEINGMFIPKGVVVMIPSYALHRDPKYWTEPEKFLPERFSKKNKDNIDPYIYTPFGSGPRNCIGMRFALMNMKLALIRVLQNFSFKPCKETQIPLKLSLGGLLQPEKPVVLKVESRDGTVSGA
T2 sequence (P11712 whole entry): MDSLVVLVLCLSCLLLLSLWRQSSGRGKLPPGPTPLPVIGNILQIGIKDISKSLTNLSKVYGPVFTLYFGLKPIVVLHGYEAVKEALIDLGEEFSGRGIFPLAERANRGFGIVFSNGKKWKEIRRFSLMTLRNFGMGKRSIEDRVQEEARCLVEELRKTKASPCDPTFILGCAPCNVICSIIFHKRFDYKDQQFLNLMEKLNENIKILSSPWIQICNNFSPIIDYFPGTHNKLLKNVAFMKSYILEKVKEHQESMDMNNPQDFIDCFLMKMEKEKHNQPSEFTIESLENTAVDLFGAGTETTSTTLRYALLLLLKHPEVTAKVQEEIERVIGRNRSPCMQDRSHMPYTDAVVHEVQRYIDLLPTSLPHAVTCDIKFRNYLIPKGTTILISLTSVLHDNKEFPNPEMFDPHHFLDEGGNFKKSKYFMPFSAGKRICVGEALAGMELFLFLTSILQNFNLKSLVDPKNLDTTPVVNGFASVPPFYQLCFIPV
Cytochrome P450 2D6, sequence (P10635 whole entry): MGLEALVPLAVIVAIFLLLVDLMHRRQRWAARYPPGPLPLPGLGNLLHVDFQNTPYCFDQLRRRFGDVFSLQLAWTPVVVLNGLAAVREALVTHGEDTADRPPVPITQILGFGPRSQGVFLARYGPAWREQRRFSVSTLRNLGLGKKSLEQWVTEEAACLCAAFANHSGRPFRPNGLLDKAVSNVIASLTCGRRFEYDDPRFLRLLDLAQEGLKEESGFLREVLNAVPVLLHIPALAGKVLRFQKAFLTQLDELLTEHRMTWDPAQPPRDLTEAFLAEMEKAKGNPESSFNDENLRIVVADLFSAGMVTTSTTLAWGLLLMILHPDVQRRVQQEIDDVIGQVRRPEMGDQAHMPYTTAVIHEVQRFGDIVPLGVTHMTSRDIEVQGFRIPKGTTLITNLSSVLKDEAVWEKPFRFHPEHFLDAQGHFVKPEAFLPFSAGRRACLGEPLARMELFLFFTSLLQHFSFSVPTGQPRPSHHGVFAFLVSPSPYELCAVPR

Drug metabolism [1]: Metabolite_Detected
Retention_time [2]: 4.16 min
Drug metabolism (Cytochrome P450 3A4 [3]): Metabolite_Detected
SMILES: CC(C)(CO)c1ccc(S(=O)(=O)Nc2nc(-c3ncccn3)nc(OCCO)c2Oc2ccccc2O)cc1

Drug metabolism (Cytochrome P450 3A4 [4]): Metabolite_Detected
Retention_time [2]: 5.27 min
Drug metabolism [5]: Metabolite_Detected
SMILES: O=S(=O)(Nc1nc(-c2ncccn2)nc(OCCO)c1Oc1ccccc1O)c1ccc(C(F)(C(F)(F)F)C(F)(F)F)cc1

Retention_time [2]: 4.39 min
Drug metabolism [6]: Metabolite_Detected
Drug metabolism (Cytochrome P450 3A4 [7]): Metabolite_Detected
SMILES: O=S(=O)(Nc1nc(-c2ncccn2)nc(OCCO)c1Oc1ccccc1O)c1ccc(C(O)(C(F)(F)F)C(F)(F)F)cc1

Stability (Cytochrome P450 2C9 [8]): 99%
Stability (Cytochrome P450 2D6): > 99%
Drug metabolism [9]: Metabolite_Detected
Drug metabolism (Cytochrome P450 3A4 [10]): Metabolite_Detected
Retention_time [2]: 5.96 min
Drug metabolism (Cytochrome P450 2C9 [11]): Metabolite_Detected
Stability (Cytochrome P450 3A4 [12]): 15%
remaining at 0.5 h, 5 µM [13]: 68.5%
SMILES: CCOc1nc(-c2ncccn2)nc(NS(=O)(=O)c2ccc(C(C)(C)C)cc2)c1Oc1ccccc1OC
